Measured values published in ChEMBL document CHEMBL4261517, “A structurally guided dissection-then-evolution strategy for ligand optimization of smoothened receptor” (Medchemcomm, 2017).

How the values were obtained:
[1] = target: Protein smoothened (Mus musculus, UniProt P56726); assay: Antagonist activity at Smo receptor in mouse NIH/3T3 cells harboring GRE-Luc assessed as inhibition of SAG-induced Hh signaling pathway preincubated for 1 to 2 hrs followed by SAG addition and measured after 24 hrs by Bright-Glo luciferase reporter gene assay; type: functional, cell-based
Procedure, shortened: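 Light II cells (NIH-3T3 stably carrying a Gli-responsive firefly luciferase reporter) treated with compound for 24 h. Luciferase read-out of Hedgehog pathway inhibition. IC50 reported as mean ± SEM from at least three independent experiments, each run in duplicate.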

[2] = target: Protein smoothened (Homo sapiens) (UniProt Q99835); assay: Binding affinity to recombinant human N-terminal FLAG/His10-tagged/C-terminal His10-tagged flavodoxin-fused Smo receptor expressed in HEK293F cells assessed as melting temperature at 100 uM after 40 mins by CPM dye based spectrofluorometric method; type: cell-based
Procedure, shortened: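 Purified SMO in micelles mixed with thiol-reactive CPM dye and thermally denatured. Fluorescence (365/460 nm) followed as exposed cysteines react. Tm taken as the temperature at which 50% of the fluorescence increase is reached.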

[3] = Stability of the compound in DMEM at […] by RP-HPLC analysis; type: physicochemical

Sequence of Protein smoothened (Homo sapiens) (Q99835 whole entry, the tested form may be a part): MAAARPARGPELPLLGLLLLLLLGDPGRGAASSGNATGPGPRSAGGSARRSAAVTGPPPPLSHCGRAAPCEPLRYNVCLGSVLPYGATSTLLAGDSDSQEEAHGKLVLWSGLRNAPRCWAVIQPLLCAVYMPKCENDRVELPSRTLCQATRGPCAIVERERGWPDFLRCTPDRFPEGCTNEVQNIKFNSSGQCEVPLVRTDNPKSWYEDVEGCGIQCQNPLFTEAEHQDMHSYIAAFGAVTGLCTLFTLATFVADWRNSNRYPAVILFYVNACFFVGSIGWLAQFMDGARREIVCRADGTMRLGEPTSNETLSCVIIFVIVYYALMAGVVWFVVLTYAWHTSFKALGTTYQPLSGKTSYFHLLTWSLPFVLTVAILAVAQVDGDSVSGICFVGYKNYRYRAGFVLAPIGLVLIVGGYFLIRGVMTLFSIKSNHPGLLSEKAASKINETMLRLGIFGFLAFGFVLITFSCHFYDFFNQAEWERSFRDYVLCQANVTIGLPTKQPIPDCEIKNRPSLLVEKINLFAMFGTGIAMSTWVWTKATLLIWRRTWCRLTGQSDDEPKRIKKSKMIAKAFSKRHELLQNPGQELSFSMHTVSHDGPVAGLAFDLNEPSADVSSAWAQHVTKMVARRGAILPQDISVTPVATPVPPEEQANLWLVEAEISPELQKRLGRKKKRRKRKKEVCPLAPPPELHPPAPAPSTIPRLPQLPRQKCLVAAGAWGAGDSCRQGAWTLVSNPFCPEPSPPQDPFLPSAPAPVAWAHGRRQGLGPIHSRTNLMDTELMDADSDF
Sequence of Protein smoothened (P56726 whole entry): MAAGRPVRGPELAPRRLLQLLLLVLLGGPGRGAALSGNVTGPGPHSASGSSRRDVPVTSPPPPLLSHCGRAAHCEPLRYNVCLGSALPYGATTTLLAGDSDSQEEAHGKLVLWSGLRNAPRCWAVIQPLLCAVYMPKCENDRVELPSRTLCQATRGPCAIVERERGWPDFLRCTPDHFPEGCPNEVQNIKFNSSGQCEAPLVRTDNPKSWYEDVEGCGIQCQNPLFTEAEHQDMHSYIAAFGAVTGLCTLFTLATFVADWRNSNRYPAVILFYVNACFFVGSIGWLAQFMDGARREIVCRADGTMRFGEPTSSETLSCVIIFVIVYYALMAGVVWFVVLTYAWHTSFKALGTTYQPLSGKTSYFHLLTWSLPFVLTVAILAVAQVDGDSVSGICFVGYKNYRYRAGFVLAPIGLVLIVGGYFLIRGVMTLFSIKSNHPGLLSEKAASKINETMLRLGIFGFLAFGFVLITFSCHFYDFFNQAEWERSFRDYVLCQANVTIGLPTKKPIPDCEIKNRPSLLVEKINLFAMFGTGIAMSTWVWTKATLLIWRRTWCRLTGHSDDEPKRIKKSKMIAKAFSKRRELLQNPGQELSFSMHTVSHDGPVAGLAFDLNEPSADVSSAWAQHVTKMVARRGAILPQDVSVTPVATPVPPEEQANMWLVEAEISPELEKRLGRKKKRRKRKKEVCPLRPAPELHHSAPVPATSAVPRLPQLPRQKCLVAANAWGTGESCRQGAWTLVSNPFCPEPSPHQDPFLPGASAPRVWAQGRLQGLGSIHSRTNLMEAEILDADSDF

Compound `CN(C(=O)c1ccc(S(N)(=O)=O)cc1)C1CCN(c2nnc(-c3ccnn3C)c3ccccc23)CC1` has an IC50 [1] of 3240 nM and a Tm [2] of 57.1 °C.

Work on `CN(C(=O)c1ccc(B(O)O)cc1)C1CCN(c2nnc(-c3ccnn3C)c3ccccc23)CC1` yielded an IC50 [1] of 870 nM and a Tm [2] of 59.4 °C.

With `CN(C(=O)c1ccc(C(N)=O)cc1)C1CCN(c2nnc(-c3ccnn3C)c3ccccc23)CC1` the IC50 [1] was 3020 nM and the Tm [2] was 59.7 °C.

For `CN(C)c1ccc(C(=O)N(C)C2CCN(c3nnc(-c4ccnn4C)c4ccccc34)CC2)cc1`, the IC50 [1] was 1410 nM and the Tm [2] was 58.5 °C.

In the case of `CN(C(=O)c1ccc([N+](=O)[O-])cc1)C1CCN(c2nnc(-c3ccnn3C)c3ccccc23)CC1`, the IC50 [1] is reported as 236 nM and the Tm [2] is reported as 61 °C.

`CN(C(=O)c1ccc(OCc2ccccc2)cc1)C1CCN(c2nnc(-c3ccnn3C)c3ccccc23)CC1` gave an IC50 [1] of 1800 nM and a Tm [2] of 58.4 °C.

With `CN(Cc1ccc(F)cc1C(F)(F)F)C1CCN(c2nnc(-c3ccnn3C)c3ccccc23)CC1` the Stability [3] was “Stable”.

Work on `CN(C(=O)c1ccc(F)cc1)C1CCN(c2nnc(-c3ccnn3C)c3ccccc23)CC1` yielded an IC50 [1] of 1570 nM and a Tm [2] of 59.1 °C.

In the case of `CN(C(=O)c1ccc(CC=O)cc1)C1CCN(c2nnc(-c3ccnn3C)c3ccccc23)CC1`, the IC50 [1] is reported as > 10000 nM and the Tm [2] is reported as 60.2 °C.

With `CN(C(=O)c1ccc(S(=O)(=O)O)cc1)C1CCN(c2nnc(-c3ccnn3C)c3ccccc23)CC1` the IC50 [1] was 2680 nM and the Tm [2] was 59.4 °C.

For `COC(=O)c1ccc(C(=O)N(C)C2CCN(c3nnc(-c4ccnn4C)c4ccccc34)CC2)cc1`, the IC50 [1] was > 10000 nM and the Tm [2] was 60.3 °C.

In the case of `CN(C(=O)c1ccc(NCC(=O)O)cc1)C1CCN(c2nnc(-c3ccnn3C)c3ccccc23)CC1`, the IC50 [1] is reported as > 10000 nM and the Tm [2] is reported as 56.8 °C.

With `CN(C(=O)c1ccc(S(C)(=O)=O)cc1)C1CCN(c2nnc(-c3ccnn3C)c3ccccc23)CC1` the IC50 [1] was > 10000 nM and the Tm [2] was 56.3 °C.

In the case of `CN(C(=O)c1ccccc1)C1CCN(c2nnc(-c3ccnn3C)c3ccccc23)CC1`, the Stability [3] is reported as “Stable”.

For `CN(C(=O)c1ccc(C=O)cc1)C1CCN(c2nnc(-c3ccnn3C)c3ccccc23)CC1`, the IC50 [1] was 2890 nM and the Tm [2] was 59 °C.

In the case of `CN(C(=O)c1ccc(F)cc1C(F)(F)F)C1CCN(c2nnc(-c3ccnn3C)c3ccccc23)CC1` [TALADEGIB], the Stability [3] is reported as “Stable”.

`CN(C(=O)c1ccc(N)cc1)C1CCN(c2nnc(-c3ccnn3C)c3ccccc23)CC1` showed an IC50 [1] of 2020 nM and a Tm [2] of 58.2 °C.

`CN(C(=O)c1ccc(Oc2ccccc2)cc1)C1CCN(c2nnc(-c3ccnn3C)c3ccccc23)CC1` gave an IC50 [1] of 270 nM and a Tm [2] of 59.6 °C.

With `CN(C(=O)c1ccc(C(=O)O)cc1)C1CCN(c2nnc(-c3ccnn3C)c3ccccc23)CC1` the IC50 [1] was > 10000 nM and the Tm [2] was 56.8 °C.

For `CN(C(=O)c1ccc(F)cc1C(F)(F)F)C1CCN(c2nnc(Cl)c3ccccc23)CC1`, the Stability [3] was “Stable”.

In the case of `CN(C(=O)c1ccc(F)cc1C(F)(F)F)C1CCN(c2ccc(-c3ccnn3C)c3ccccc23)CC1`, the Stability [3] is reported as “Stable”.
